A selection: hits, their analogues and other compounds. The true share with any hit is near 2.5%.
SR-BI DiI-HDL act: activators of SR-BI mediated DiI-HDL uptake, primary screen, ldlA[mSR-BI] CHO cells, DiI fluorescence. 3 h; 100 = double the neutral-control signal. activation, % at 12.5 µM. hit rate 0.096% among 320,000;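 active = mean replicate activation of at least 60% and every replicate at or above 60%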;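 note: 0% = median plate neutral-control signal and 100% = twice that signal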
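Test system: SR-BI-overexpressing, LDLR-lacking CHO cells; Medium: Ham's F12 with 0.5% BSA, HEPES 25 mM, pH 7.4; Schedule: 3 h, 37 °C; Technique: bottom-read fluorescence, 550/595 nm.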
Dyrk1A ADPGlo: rat Dyrk1A kinase inhibitors, primary screen, biochemical, single point, plate reader | Dual specificity tyrosine-phosphorylation-regulated kinase 1A (Rattus norvegicus), Q63470 | ADP-Glo luminescence, NFATc1 peptide | inhibition, % at 12.5 µM | hit rate 0.43% among 310,000 | AID 504441, 2011;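 note: plate controls were vehicle with enzyme for no effect and no enzyme for full effect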
dFosB activator: activators of delta FosB homodimer, primary screen, biochemical, fluorescence polarization, TAMRA-CDK5 oligo, single point; Protein FosB (Mus musculus), P13346; activation, % at 25 µM; hit rate 0.99% among 340,000; purified delta FosB; percent of positive-control signal above neutral wells; AID 493131, 2011;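 active = mean activation above about 17%, with every replicate also reaching it, limit read from the data, passing the limit was not always enough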
SR-BI DiI inh: inhibitors of SR-BI mediated HDL lipid uptake, primary screen, ldlA[mSR-BI] cells, fluorescence, single point; Scavenger receptor class B member 1 (Mus musculus), Q61009; ldlA[mSR-BI] CHO cells, DiI-HDL uptake fluorescence, 3 h; inhibition, % at 12.5 µM; hit rate 0.96% among 320,000; AID 488896, 2010;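 active = mean replicate inhibition of at least 70% and a set share of replicates each scoring 70 or more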;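 note: 0% = median of neutral control wells and 100% = median of positive control wells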
CDK5 inh: inhibitors of human CDK5/p35 kinase, primary screen, biochemical, single concentration. Cyclin-dependent kinase 5 (Homo sapiens) + Cyclin-dependent kinase 5 activator 1 (Homo …. Recombinant CDK5/p35, ADP-Glo luminescence, 60 min. inhibition, % at 10 µM. hit rate 0.01% among 330,000. AID 488839, 2010;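 active = highest replicate inhibition of at least 50% and at least 75% of replicates reaching 50%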;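 note: plate controls were DMSO neutral control for no effect and GW8510 at 10 µM for full effect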
Target sequence (Q00535 whole entry, looked up): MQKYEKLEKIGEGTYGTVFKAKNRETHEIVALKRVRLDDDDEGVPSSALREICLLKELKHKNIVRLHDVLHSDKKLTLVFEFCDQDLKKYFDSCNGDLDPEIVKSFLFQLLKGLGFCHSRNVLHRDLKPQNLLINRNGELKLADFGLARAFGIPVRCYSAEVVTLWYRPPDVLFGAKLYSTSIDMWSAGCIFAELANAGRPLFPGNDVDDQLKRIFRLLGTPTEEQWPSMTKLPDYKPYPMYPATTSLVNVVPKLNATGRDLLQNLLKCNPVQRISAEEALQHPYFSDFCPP
Target sequence (Q15078 whole entry, looked up): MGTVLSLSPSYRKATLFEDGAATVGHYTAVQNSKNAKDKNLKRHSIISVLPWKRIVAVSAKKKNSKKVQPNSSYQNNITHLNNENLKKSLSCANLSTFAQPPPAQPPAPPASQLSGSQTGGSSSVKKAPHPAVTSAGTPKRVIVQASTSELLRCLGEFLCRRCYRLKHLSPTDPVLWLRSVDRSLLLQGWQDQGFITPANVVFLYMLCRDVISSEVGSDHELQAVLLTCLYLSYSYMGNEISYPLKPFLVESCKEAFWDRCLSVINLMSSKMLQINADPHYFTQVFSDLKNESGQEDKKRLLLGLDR
NSD2 HMT inh: NSD2 histone methyltransferase inhibitors, primary screen, biochemical, AlphaScreen, single concentration, set 2; Histone-lysine N-methyltransferase NSD2 (Homo sapiens), O96028; NSD2 peptide methylation, 120 min; inhibition, % at 12.5 µM; hit rate 0.54% among 310,000; AID 743445, 2014
* hit, by the source's call; i = inactive; x = no result shown. Cut-off read from the data, not from the text of the source, unless noted: active = inhibition above about 50%; inactive = the rest.

SMILES	SR-BI DiI-HDL act	Dyrk1A ADPGlo	dFosB activator	SR-BI DiI inh	CDK5 inh	NSD2 HMT inh
O=C(N/N=C/c1c(O)n(CCc2ccccc2)c(=O)[nH]c1=O)c1ccccc1O	x	-1	-14	x	2	-25
CCN1/C(=C\C=C\C2=[N+](CC)c3ccccc3C2(C)C)C(C)(C)c2ccccc21	x	15	52*	x	24	x
CCC1(Cc2ccccc2)C(=O)NC(=S)N(C)C1=O (configuration not stated)	3	1	-8	-3	0	-1
CCn1c(O)c(C=Nc2ccc(N3CCOCC3)c(Br)c2)c(=O)n(CC)c1=S	-25	0	24*	25	-1	10
COc1cc(/C=C/[N+](=O)[O-])ccc1O	81*	7	3	-81	0	x
COC(=O)C1=C(c2ccc(S(C)(=O)=O)cc2)C[C@@H]2CC[C@H]1N2C(=O)NCCNC(C)=O	4	2	0	-4	2	x
COC(=O)C1=C(c2ccc(C(C)=O)cc2)C[C@@H]2CC[C@H]1N2C(=O)NC1CC1	16	2	-2	-16	-1	x
COc1ccc(Br)cc1CN1CCN(C(=O)Cc2ccccc2)CC1	725*	10	-11	i	-1	0
O=C(NC1CCCCC1)Oc1cc2oc(=O)sc2cc1Cl	x	-3	-1	x	0	67*
COP(=O)(OC)OC=C(Cl)Cl	x	x	x	x	x	-3
CC1CN(O)C2CCc3nonc3C12O (configuration not stated)	28	6	16*	-28	-1	0
COc1cccc(CN2CCN(C(=O)COc3ccc4ccccc4c3)CC2)c1	-86	3	-6	86*	-2	1
CC[C@H](C)[C@@H]1OC(=O)[C@H](C(C)C)N(C)C(=O)[C@H](C(C)C)NC(=O)[C@@H](C)[C@@H](CCCC#CBr)OC(=O)[C@H](C(C)C)N(C)C(=O)C2CCCN2C1=O (some centres not stated)	x	x	x	x	x	23
c1ccc2c(c1)[IH]c1ccccc1-2	13	22	33*	-13	2	x
O=c1[nH]c(=S)n(-c2ccccc2)c(O)c1/C=N/N1CCCCC1c1cccnc1 (configuration not stated)	-3	-4	39*	3	0	1
COc1ccc(CN2CCN(C(=O)Cc3ccccc3)CC2)c(OC)c1	5	5	-3	-5	0	-2
O=C(NC1CCCCC1)N1C[C@H]2C[C@@H](C1)c1cccc(=O)n1C2	12	3	-3	-12	0	-3
CCCCCCCSc1cc(OC)c(CCNC)cc1OC	-8	-8	6	8	2	69*
COc1cc(OC)c(OC)cc1/C=C1/C(=O)NC(=O)N(Cc2ccccc2)C1=O	27	3	-13	-27	-4	13
S=C=Nc1cccc(C2(N3CCCCC3)CCCCC2)c1	5	-4	-4	-5	-1	x
CCN(CC)C(=O)c1ccc(NC(=O)c2ccc3c(c2)NC(=O)CS3)cc1	-72	6	0	72*	6	0
CCC(=Nc1cccc(C(F)(F)F)c1)c1c(O)n(C)c(=O)n(C)c1=O	9	x	-4	-9	-3	4
O=C(N/N=C/c1c(O)n(Cc2ccc(F)cc2)c(=O)[nH]c1=O)c1ccccc1O	-75	x	-9	75*	-1	-3
C[n+]1c(-c2ccccc2)sc2ccccc21	-9	-1	0	9	1	2
CCN1C(=O)C(=C/C=C/c2ccco2)C(=O)N(CC)C1=S	-4	3	57*	4	-16	47
SMILES	SR-BI DiI-HDL act	Dyrk1A ADPGlo	dFosB activator	SR-BI DiI inh	CDK5 inh	NSD2 HMT inh
CN(C)c1ccc(/C=C/c2cc[n+](C)c3ccccc23)cc1	14	5	93*	-14	12	62*
COc1cc2c(cc1O)C[C@H]1NCCc3cc4c(c-2c31)OCO4	12	72*	24*	-12	4	x
CN(C)c1ccc(CN2CC=C(c3ccc(F)cc3)CC2)cc1	41	5	1	-41	-2	51*
CC(C)COC(=O)c1ccccc1C(=O)OCC(C)C	-5	13	0	5	-1	x
Nc1cc(Cl)c2nonc2c1[N+](=O)[O-]	70*	1	-1	-70	0	9
O=c1c([N+](=O)[O-])cn(O)cc1[N+](=O)[O-]	9	-3	6	-9	0	6
CC(C)NC1C2CCC(CC2)C1(O)c1ccc(Cl)c(Cl)c1 (configuration not stated)	x	x	x	x	x	-1
COC(=O)C1=C(c2ccc(F)cc2OCc2ccccc2)C[C@@H]2CC[C@H]1N2C(=O)N1CCCC1	14	5	-5	-14	-1	x
COc1ccc(Cn2c(O)c(/C=N/NC(=O)c3ccccc3)c(=O)[nH]c2=O)cc1	-81	-2	-2	81*	1	-2
c1ccc2c(c1)-c1cccc3cccc-2c13	14	-8	-3	-14	-1	x
C[CH2][Hg][S]c1ccccc1C(=O)O	-106	1	3	106*	2	x
CC=C(CC)C1(CC)C(=O)NC(=S)NC1=O	4	-3	-4	-4	2	-1
O=c1[nH]c(O)c(/C=C2\C=Nc3ccc(OCc4ccccc4)cc32)c(=O)[nH]1	1	6	10	-1	3	1
COc1ccccc1-n1c(/C=C/c2ccccn2)nc2ccccc2c1=O	7	1	-6	-7	0	-2
CCCCCCn1c(O)c(/C=N/N2CCCCCC2)c(=O)[nH]c1=O	151*	x	0	-151	0	-1
O=C(N/N=C/c1c(O)n(Cc2ccccc2)c(=O)[nH]c1=O)c1ccccc1O	-117	-1	-66	117*	-1	0
CC(C)CCn1c(N)c(C(=O)OCC2CCCO2)c2nc3ccccc3nc21 (configuration not stated)	-42	9	-4	42	-2	-20
Cc1cc(/C=C2\C(=O)NC(=O)N(Cc3ccccc3)C2=O)c(C)n1C1CC1	13	-2	43*	-13	0	2
COc1cc(N2C(=O)CC(=O)NC2=O)cc(OC)c1OC	28	-1	0	-28	0	27
CCc1ccc(-n2c(O)c(/C=N/N3CCCCC3c3cccnc3)c(=O)[nH]c2=O)cc1 (configuration not stated)	14	-2	-6	-14	-1	1
CCCCCn1c(N)c(C(=O)NCCN2CCOCC2)c2nc3ccccc3nc21	-6	6	-6	6	-1	-25
COc1ccc(Cn2c(O)c(/C=N/NC(=O)c3ccccc3O)c(=O)[nH]c2=O)cc1	-97	-4	-4	97*	0	-8
CCN1CCC2(CC1)NC(=O)c1ccccc1O2	16	1	-1	-16	-1	5
